Entries after “also recorded” stand apart in the source; their conditions may differ.
How the values were obtained:
[1] = assay type: in vivo, human
[2] = Safety evaluation; assay type: in vivo, human
How it was run: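 Adults with chronic musculoskeletal non-cancer pain received one 2-min IV injection in a single-centre, open-label, ascending-dose design, with a 2-person 0.75 mg pretest. Monitoring covered vital signs to 72 h, SpO2 to 8 h, Holter from −30 min to 24 h, ECG at 48/72 h, 72 h labs, and injection-site checks to 6 h. AEs were graded by system/severity and drug relation; groups compared by Fisher's exact or chi-square.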

## COc1ccsc1CNCC[C@@]1(c2ccccn2)CCOC2(CCCC2)C1 [Oliceridine, [(3-methoxythiophen-2-yl)methyl]({2-[(9R)-9-(pyridin-2-yl)-6-oxaspiro-[4.5]decan-9-yl]ethyl})amine]
[1]; 0.75 mg group (11 of 12)
  Participants achieving Cmax approximately 2 minutes post-administration: 91.7%
[1]; 0.75 mg group (one participant)
  Participants reaching Cmax around 5 minutes: 8.3%
[1]; 1.5 mg group (9 of 10)
  Participants attaining peak concentration at about 2 min: 90%
[1]; 1.5 mg group (one participant, intravenous line blockage)
  Participants attaining peak concentration at about 3 min: 10%
[1]; 3.0 mg group (1 participant)
  Participants attaining peak at around 10 min: 10%
[1]; 3.0 mg group (4 of 10)
  Participants attaining peak at about 2 min: 40%
[1]; 3.0 mg group (5 participants)
  Participants attaining peak at approximately 5 min: 50%
[1]; human, plasma, iv
  Tmax: 2.04 to 4.98 min
  half-life: 111 to 125 min
[2]; Chinese patients with chronic non-cancer pain, 0.75 mg to 3.0 mg
  Safety and tolerability: safe and well tolerated
[2]; all doses
  TEAEs leading to discontinuation of the study: none of the TEAEs led to discontinuation of the study
[2]; all doses, 32 participants
  Severe TEAEs: no reports of severe TEAEs
[2]; single IV dose 0.75-3.0 mg, 32 participants
  Serious adverse events (SAEs): no serious adverse events were observed; also recorded: No SAEs were reported

Reference: paper PMC11227858 (Drug Design, Development and Therapy, 2024)
